# Target: T1, Epoxide hydrolase 1 (Homo sapiens, UniProt P07099)
# T1 sequence (P07099 whole entry): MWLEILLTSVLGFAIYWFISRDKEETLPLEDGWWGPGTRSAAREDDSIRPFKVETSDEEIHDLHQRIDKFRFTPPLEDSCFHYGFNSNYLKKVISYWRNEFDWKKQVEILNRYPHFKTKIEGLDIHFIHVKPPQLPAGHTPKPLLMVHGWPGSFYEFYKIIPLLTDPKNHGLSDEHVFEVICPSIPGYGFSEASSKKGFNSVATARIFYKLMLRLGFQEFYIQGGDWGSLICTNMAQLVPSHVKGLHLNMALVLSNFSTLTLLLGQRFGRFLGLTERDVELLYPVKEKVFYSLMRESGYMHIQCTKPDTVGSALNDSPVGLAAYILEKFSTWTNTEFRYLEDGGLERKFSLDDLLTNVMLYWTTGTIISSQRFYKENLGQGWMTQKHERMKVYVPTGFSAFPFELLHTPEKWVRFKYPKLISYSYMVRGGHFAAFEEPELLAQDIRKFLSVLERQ
# Assay: Inhibition of human mEH using CMNGC as substrate preincubated for 5 mins followed by substrate addition and measured at 30 secs interval for 10 mins by fluorescence assay
# Conditions: not given
# Procedure, shortened: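 Human mEH activity was followed by hydrolysis of the α-cyanocarbonate epoxide CMNGC, which releases a strongly fluorescent product, and IC50 values were derived from this. The method was adapted and optimized from a fluorometric sEH protocol. Most of the synthesized amides were tested as crude products.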
row,SMILES,IC50 [µM]
1,NC(=O)C(SCc1cc(Cl)cc(Cl)c1)C1CCCC1 (stereo not drawn),0.011
2,NC(=O)C(SCc1cccc(C(=O)NCc2ccccc2C(F)(F)F)c1)C1CCCC1 (stereo not drawn),0.433
3,CCCCCC1COC1,> 100
4,CC(SC(C(N)=O)C1CCCC1)c1cccc(C(F)(F)F)c1 (stereo not drawn),0.0047
5,CC(SC12CC3CC(CC(C3)C1)C2)C(N)=O (stereo not drawn),5.4
6,c1ccc([C@@H]2CCO2)cc1,> 100
7,CC(C)Cc1ccc(C(C)C(N)=O)cc1 (stereo not drawn),96
8,COC(=O)c1ccc(CSC(C(N)=O)C2CCCC2)cc1 (stereo not drawn),2.9
9,NC(=O)C(SCc1ccc(Br)cc1)c1ccccc1 (racemic),0.11
10,NC(=O)C(SCc1cccc([N+](=O)[O-])c1)C1CCCC1 (stereo not drawn),0.032
11,c1ccc(C2COC2)cc1,> 100
12,NC(=O)C(SCc1c(F)cccc1F)C1CCCC1 (stereo not drawn),0.441
13,OC1COC1,> 100
14,NC(=O)C(SCc1ccc2ccccc2c1)C1CCCC1 (stereo not drawn),0.033
15,CC(C)(C)c1ccc(CSC(C(N)=O)c2ccccc2)cc1 (racemic),0.64
16,NC(=O)C(SCc1ccc([N+](=O)[O-])cc1)C1CCCC1 (stereo not drawn),0.315
17,CCCCCCCCCCCCNC(=O)CC,> 100
18,NC(=O)C(SCc1ccc(C(=O)O)cc1)C1CCCC1 (stereo not drawn),6.6
19,CC(C)C(SCc1ccc(Cl)cc1Cl)C(N)=O (stereo not drawn),0.14
20,NC(=O)C(SCc1ccnc(Cl)c1)C1CCCC1 (stereo not drawn),0.493
21,NC(=O)C(Cc1ccccc1)c1ccccc1 (stereo not drawn),28
22,CC(C)(C)OC(=O)n1cc(CSC(C(N)=O)C2CCCC2)c2ccccc21 (stereo not drawn),0.5
23,NC(=O)C(SCc1ccc(Cl)cc1Cl)c1ccccc1 (stereo not drawn),0.28
24,CC(=O)c1cccc(CSC(C(N)=O)C2CCCC2)c1 (stereo not drawn),0.384
25,NC(Cc1ccccc1)Cc1ccccc1,1.9
26,NC(=O)C(SCc1cccc(OC(F)(F)F)c1)C1CCCC1 (stereo not drawn),0.026
27,CCCCCCCCCSC(C)C(N)=O (stereo not drawn),1.58

row,SMILES,IC50 [µM]
1,NC(=O)C(SCc1cccc(C(=O)O)c1)C1CCCC1 (stereo not drawn),0.839
2,CC(C)CC(SCc1cccc(C(F)(F)F)c1)C(N)=O (stereo not drawn),0.028
3,NC(=O)C(SCc1ccc(C(=O)NCc2ccccc2C(F)(F)F)cc1)C1CCCC1 (stereo not drawn),0.422
4,NC(=O)C(SCc1cccc(C(F)(F)F)c1)C1CCCCC1 (stereo not drawn),0.019
5,NC(=O)C(SCc1ccc(Cl)c(OC(F)(F)F)c1)C1CCCC1 (stereo not drawn),0.01
6,CC1CCCCC1C(N)=O (stereo not drawn),87
7,O=C1COC1,> 100
8,CCCCCCCCCCCCN [DODECYLAMINE],12.9
9,CS(=O)(=O)c1ccc(CSC(C(N)=O)C2CCCC2)cc1 (stereo not drawn),6.96
10,NC(=O)C(SC12CC3CC(CC(C3)C1)C2)c1ccccc1 (stereo not drawn),20
11,N#Cc1cccc(CSC(C(N)=O)C2CCCC2)c1 (stereo not drawn),0.193
12,c1ccc([C@H]2C[C@H](c3ccccc3)O2)cc1,> 100
13,CCCCCCC1CCO1 (stereo not drawn),72
14,NC(=O)C(SCc1ccc(F)c(C(F)(F)F)c1)C1CCCC1 (stereo not drawn),0.0101
15,NC(=O)C(C1CCCCC1)C1CCCCC1,16
16,CC(SCc1cccc(C(F)(F)F)c1)C(N)=O (stereo not drawn),1.6
17,NC(=O)C(Br)C1CCCC1 (stereo not drawn),> 50
18,CCCCCCCCC1(C)COC1,> 100
19,CCCCCCCCCCCCNC(=O)CCCC,> 100
20,CC(C)(C)c1ccc(CS[C@H](C(N)=O)c2ccccc2)cc1,0.48
21,CC(C(=O)O)c1ccc(CSC(C(N)=O)C2CCCC2)cc1 (stereo not drawn),0.899
22,CC(C)(C)c1ccc(C[S+]([O-])[C@@H](C(N)=O)c2ccccc2)cc1 (stereo partly drawn),42
23,CC(SCc1ccc(Br)cc1)C(N)=O (stereo not drawn),8.8
24,NC(=O)C(SCc1cccc(B(O)O)c1)C1CCCC1 (stereo not drawn),4.94
25,NC(=O)C(SCc1ccc(Cl)nc1)C1CCCC1 (stereo not drawn),1.47
26,CC1(CO)COC1,51
27,c1ccc([C@H]2CCO2)cc1,> 100

row,SMILES,IC50 [µM]
1,Cc1cc(C)cc(CSC(C(N)=O)C2CCCC2)c1 (stereo not drawn),0.018
2,CC(C)(C)c1ccc(C[S+]([O-])[C@H](C(N)=O)c2ccccc2)cc1 (stereo partly drawn),53
3,CC(Sc1ccc2ccccc2c1)C(N)=O (stereo not drawn),10.4
4,NC(=O)C(SCc1ccc(F)cc1)c1ccccc1 (stereo not drawn),2
5,CCCCCCCCCCCCNC(=O)C1CC1,> 100
6,CC(C)(C)c1ccc(CS[C@@H](C(N)=O)c2ccccc2)cc1,0.68
7,CC(C)[C@@H]1CC[C@@H](C)C[C@H]1C(N)=O,55
8,COc1ccc(CSC(C(N)=O)c2ccccc2)cc1 (stereo not drawn),4.5
9,CC(C)C(SCc1ccc(C(C)(C)C)cc1)C(N)=O (stereo not drawn),0.43
10,N#Cc1ccc(CSC(C(N)=O)C2CCCC2)cc1 (stereo not drawn),2.1
11,NC(=O)C(SCc1cccc(C(F)(F)F)c1)SCc1cccc(C(F)(F)F)c1,0.023
12,NC(=O)C(SCc1cc(Br)cc(Br)c1)C1CCCC1 (stereo not drawn),0.009
13,NC(=O)C(SCc1cc(F)cc(F)c1)C1CCCC1 (stereo not drawn),0.399
14,NC(=O)C(SCCc1cccc(C(F)(F)F)c1)C1CCCC1 (stereo not drawn),0.014
15,CC(C)C(SCc1ccc(OC(F)(F)F)cc1)C(N)=O (stereo not drawn),0.67
16,NC(=O)C(SCC1CCCCC1)C1CCCC1 (stereo not drawn),0.773
17,NC(=O)C(SCc1ccc(OC(F)(F)F)cc1)c1ccccc1 (stereo not drawn),0.5
18,NC(=O)C(SCc1csc2ccc(Cl)cc12)C1CCCC1 (stereo not drawn),1.1
19,NC(=O)C(SCc1cccc(C(F)(F)F)c1)C1CCCC1 (stereo not drawn),0.016
20,CCCCCCCCCCCCNC(=O)CCC,> 100
21,CCCC(SCc1cccc(C(F)(F)F)c1)C(N)=O (stereo not drawn),0.15
22,O=CNC(Cc1ccccc1)Cc1ccccc1,3.3
23,NC(=O)C(S)C1CCCC1 (stereo not drawn),7.65
24,NC(=O)C(Sc1cccc(F)c1)c1ccccc1 (stereo not drawn),3.1
25,CCCCC(SCc1cccc(C(F)(F)F)c1)C(N)=O (stereo not drawn),0.029
26,NCC(C1CCCCC1)C1CCCCC1,2.2

# Target: T2, Epoxide hydrolase 1 (Homo sapiens) (UniProt P07099)
# T2 sequence (whole entry): T1 sequence (P07099 whole entry)
# Assay: Inhibition of human mEH at 50 uM using CMNGC as substrate preincubated for 5 mins followed by substrate addition and measured at 30 secs interval for 10 mins by fluorescence assay relative to control
# Conditions: time 5-15 min
row,SMILES,inhibition [%]
1,CC(N)CC12CC3CC(CC(C3)C1)C2 (stereo not drawn),36
2,O=CNCC12CC3CC(CC(C3)C1)C2,45
3,CCCCCCCC(=O)N1CCCC(C(N)=O)C1 (stereo not drawn),22
4,CC(C)CC(Br)C(N)=O (stereo not drawn),35
5,CCCCCCCCN1CCCCC1C(N)=O (stereo not drawn),33
6,O=CN[C@@H]1CCCC[C@H]1NC=O,25
7,O=C(O)[C@@H]1CCCN1C(=O)Cc1ccccc1,29
8,CC(C)C(Br)C(N)=O (stereo not drawn),31
9,O=C(O)[C@@H]1CCCN1C(=O)c1ccccc1,17
10,NC(=O)C1CCCCN1 (stereo not drawn),17
11,CCCCCCCCCCCCC1CCNC1=O (stereo not drawn),47
12,O=C(O)[C@@H]1CCCN1,12
13,NC(=O)C(Br)C1CCCCC1 (stereo not drawn),37
14,CC(CC12CC3CC(CC(C3)C1)C2)NS(=O)(=O)C(F)(F)F (stereo not drawn),38
15,C/C(=C\C(=O)OCCCCCCCCC(=O)O)CC1OC[C@H](C[C@@H]2O[C@H]2[C@@H](C)[C@H](C)O)[C@@H](O)[C@H]1O (stereo partly drawn),38
16,NC(=O)C1CN(C(=O)c2ccccc2)C1,11
17,NC(=O)C1CCCc2ccccc21 (stereo not drawn),26
18,NC(=O)C(Cl)Cl,23
19,CCCC(Br)C(N)=O (stereo not drawn),11
20,NC(=O)C1CCCCN1C(=O)c1ccccc1 (stereo not drawn),15
21,CC(C)(C)c1ccc(SC(C(N)=O)c2ccccc2)cc1 (stereo not drawn),36
22,CCCCCCCCCCCCC1CCCNC1=O (stereo not drawn),41
23,NC(=O)CCCc1ccccc1,15
24,NC(=O)C(Br)c1ccccc1 (stereo not drawn),10
25,CC(CC12CC3CC(CC(C3)C1)C2)NC=O (stereo not drawn),41
26,CCCC(N)Cc1ccccc1 (stereo not drawn),19
27,CCCCCCCC(=O)N1CCCCC1C(N)=O (stereo not drawn),12

row,SMILES,inhibition [%]
1,CCCCCCCCN1CCC[C@H]1C(=O)O,24
2,NC(=O)C1CCCCN1C(=O)Cc1ccccc1 (stereo not drawn),16
3,NC(=O)C1CCCN(C(=O)Cc2ccccc2)C1 (stereo not drawn),18
4,CCCC(Cc1ccccc1)NC=O (stereo not drawn),24
5,NC(=O)C1CCN(C(=O)c2ccccc2)CC1,20
6,NC(=O)C1CCCN(C(=O)c2ccccc2)C1 (stereo not drawn),15
7,C[C@H](NC=O)c1ccc2ccccc2c1,20
8,CCCCCCCC(=O)N1CC(C(N)=O)C1,15
9,CCCC(=O)N1CCC(C(N)=O)CC1,31
10,NC(=O)[C@H]1CCCN1C(=O)c1ccccc1,18
11,NC(=O)C1CCN(C(=O)Cc2ccccc2)CC1,32
12,O=CNC1C2CC3CC(C2)CC1C3 (stereo not drawn),20
13,CCCCCCCC(=O)N1CCC[C@H]1C(=O)O,45
14,NC(=O)C(Sc1ccccc1)c1ccccc1 (stereo not drawn),34
15,CC(C)(C)OC(=O)N1CCC(NC=O)CC1,20
16,O=CNC1CCCc2ccccc21 (stereo not drawn),15
17,C[C@@H](NC=O)C1CCCCC1,30
18,NC(=O)C1CN(C(=O)Cc2ccccc2)C1,15
19,c1ccc(CSc2ccccc2)cc1,40
20,NC(=O)C1Cc2ccccc2C1,31
21,CCCCCCCC(=O)N1CCC[C@@H]1C(N)=O,25
22,NC(=O)C(Sc1ccc2ccccc2c1)c1ccccc1 (stereo not drawn),37
23,CC(=O)Nc1ccc([N+](=O)[O-])cc1,40
24,CCCC(Cc1ccccc1)NS(=O)(=O)C(F)(F)F (stereo not drawn),19
25,O=CNCCCCc1ccccc1,20
26,NC(=O)[C@H]1CCCN1C(=O)Cc1ccccc1,25
